Source: ChEMBL document CHEMBL4840303, “Design, synthesis, biological evaluation and pharmacophore model analysis of novel tetrahydropyrrolo[3,4-c]pyrazol derivatives as potential TRKs inhibitors” (Eur J Med Chem, 2021)
pIC50: −log10 of the molar value.

Experiments:
[1] = biological target: Focal adhesion kinase 1 (Homo sapiens) (UniProt Q05397); test: Inhibition of recombinant GST-tagged full length human FAK expressed in baculovirus expression system at 1 uM measured by select screen assay
Procedure, shortened: (§1)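 Single-concentration profiling at 1.0 µM in a 28-kinase SelectScreen panel; percent inhibition reported.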

[2] = biological target: Fibroblast growth factor receptor 1 (Homo sapiens) (UniProt P11362); test: Inhibition of recombinant His-tagged human FGFR1 expressed in baculovirus expression system at 1 uM measured by select screen assay relative to control; procedure, shortened: as §1
Chain of Fibroblast growth factor receptor 1 (Homo sapiens) (P11362 22-822 limits assumed): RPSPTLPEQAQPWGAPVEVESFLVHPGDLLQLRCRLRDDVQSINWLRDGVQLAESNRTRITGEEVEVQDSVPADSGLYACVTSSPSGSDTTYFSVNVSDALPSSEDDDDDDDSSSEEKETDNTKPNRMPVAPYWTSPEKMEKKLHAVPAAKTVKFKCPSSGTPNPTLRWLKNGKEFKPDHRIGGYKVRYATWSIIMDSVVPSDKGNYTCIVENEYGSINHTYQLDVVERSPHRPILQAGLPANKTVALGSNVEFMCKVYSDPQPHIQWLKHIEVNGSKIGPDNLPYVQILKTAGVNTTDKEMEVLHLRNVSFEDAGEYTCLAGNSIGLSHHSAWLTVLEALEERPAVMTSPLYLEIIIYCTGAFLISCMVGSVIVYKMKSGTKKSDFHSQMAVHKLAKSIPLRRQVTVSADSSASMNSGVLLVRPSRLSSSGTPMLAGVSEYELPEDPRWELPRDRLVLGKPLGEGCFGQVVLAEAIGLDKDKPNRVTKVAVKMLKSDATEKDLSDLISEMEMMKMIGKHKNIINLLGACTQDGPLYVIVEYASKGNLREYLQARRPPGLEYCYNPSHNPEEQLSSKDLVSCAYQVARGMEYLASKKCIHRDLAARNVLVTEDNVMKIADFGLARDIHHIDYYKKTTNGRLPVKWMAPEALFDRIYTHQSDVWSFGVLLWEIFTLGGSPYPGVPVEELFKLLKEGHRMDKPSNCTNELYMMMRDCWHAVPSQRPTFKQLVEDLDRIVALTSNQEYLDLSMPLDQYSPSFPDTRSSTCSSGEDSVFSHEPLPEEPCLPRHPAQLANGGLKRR

[3] = biological target: High affinity nerve growth factor receptor (Homo sapiens, UniProt P04629); test: Inhibition of N-terminal GST-tagged human TRKA (436 to 790 residues) expressed in baculovirus infected Sf21 cells using TK as substrate in presence of ATP measured after 30 mins by HTRF assay
Chain of High affinity nerve growth factor receptor (P04629 whole entry, the tested form may be a part): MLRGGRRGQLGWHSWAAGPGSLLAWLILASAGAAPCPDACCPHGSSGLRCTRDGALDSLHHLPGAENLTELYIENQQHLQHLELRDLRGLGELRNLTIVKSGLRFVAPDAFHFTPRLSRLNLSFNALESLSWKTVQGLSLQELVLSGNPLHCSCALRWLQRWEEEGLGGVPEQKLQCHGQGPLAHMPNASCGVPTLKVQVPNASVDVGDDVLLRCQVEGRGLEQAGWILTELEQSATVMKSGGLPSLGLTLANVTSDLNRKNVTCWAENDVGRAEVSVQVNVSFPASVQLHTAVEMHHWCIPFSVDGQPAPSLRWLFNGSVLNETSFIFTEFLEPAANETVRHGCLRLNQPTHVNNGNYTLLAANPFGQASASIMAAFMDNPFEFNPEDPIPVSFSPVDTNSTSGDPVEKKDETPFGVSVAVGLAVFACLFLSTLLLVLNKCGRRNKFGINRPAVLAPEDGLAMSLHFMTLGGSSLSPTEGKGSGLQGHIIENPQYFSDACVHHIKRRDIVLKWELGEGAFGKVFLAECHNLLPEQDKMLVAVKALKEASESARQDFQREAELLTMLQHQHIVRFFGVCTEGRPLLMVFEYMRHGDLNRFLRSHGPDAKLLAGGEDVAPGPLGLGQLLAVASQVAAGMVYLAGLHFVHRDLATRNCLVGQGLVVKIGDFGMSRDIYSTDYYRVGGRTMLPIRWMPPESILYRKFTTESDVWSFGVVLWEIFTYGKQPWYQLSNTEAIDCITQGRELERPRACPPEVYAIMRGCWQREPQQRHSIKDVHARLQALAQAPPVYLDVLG

KM12 [4] = test: Induction of apoptosis in human KM12 cells assessed as viable cells at 250 nM measured after 48 hrs by AnnexinV-FITC/PI staining based flowcytometry assay relative to control; type: functional; details: read-out: Activity
Procedure, shortened: (§2)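 10^5 cells in Annexin V binding buffer stained with FITC-Annexin V and PI for 10 min at room temperature in the dark, diluted with PBS and analysed by flow cytometry (FITC 494/518 nm, PI 535/617 nm).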

KM12 [5] = test: Induction of apoptosis in human KM12 cells assessed as late apoptotic cells at 250 nM measured after 48 hrs by AnnexinV-FITC/PI staining based flowcytometry assay relative to control; type: functional
Procedure, shortened: (§3)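 They were detached with trypsin, washed twice in PBS, and 10^5 cells were suspended in Annexin V binding buffer. Cells were stained with FITC-Annexin V and PI for 10 min at room temperature in the dark, diluted with PBS and analysed by flow cytometry.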

KM12 [6] = test: Induction of apoptosis in human KM12 cells assessed as viable cells at 500 nM measured after 48 hrs by AnnexinV-FITC/PI staining based flowcytometry assay relative to control; type: functional; details: read-out: Activity; procedure, shortened: as §2
KM12 [7] = test: Induction of apoptosis in human KM12 cells assessed as late apoptotic cells at 1000 nM measured after 48 hrs by AnnexinV-FITC/PI staining based flowcytometry assay relative to control; type: functional; procedure, shortened: as §3
KM12 [8] = test: Cell cycle arrest in human KM12 cells assessed as accumulation of cells at G1 phase at 62.5 nM measured after 48 hrs by AnnexinV-FITC/PI staining based flowcytometry method relative to control; type: functional
KM12 [9] = test: Cell cycle arrest in human KM12 cells assessed as accumulation of cells at S phase at 62.5 nM measured after 48 hrs by AnnexinV-FITC/PI staining based flowcytometry method relative to control; type: functional
KM12 [10] = test: Cell cycle arrest in human KM12 cells assessed as accumulation of cells at G2 phase at 62.5 nM measured after 48 hrs by AnnexinV-FITC/PI staining based flowcytometry method relative to control; type: functional
KM12 [11] = test: Cell cycle arrest in human KM12 cells assessed as accumulation of cells at greater G1 phase at 62.5 nM measured after 48 hrs by AnnexinV-FITC/PI staining based flowcytometry method relative to control; type: functional
KM12 [12] = test: Cell cycle arrest in human KM12 cells assessed as accumulation of cells at G2 phase at 250 nM measured after 48 hrs by AnnexinV-FITC/PI staining based flowcytometry method relative to control; type: functional
KM12 [13] = test: Cell cycle arrest in human KM12 cells assessed as accumulation of cells at greater G1 phase at 1000 nM measured after 48 hrs by AnnexinV-FITC/PI staining based flowcytometry method relative to control; type: functional
[14] = biological target: NT-3 growth factor receptor (Homo sapiens, UniProt Q16288); test: Inhibition of recombinant His-tagged human TRKC expressed in baculovirus expression system at 1 uM measured by select screen assay relative to control; procedure, shortened: as §1
[15] = biological target: RAF proto-oncogene serine/threonine-protein kinase (Homo sapiens) (UniProt P04049); test: Inhibition of recombinant GST-tagged human RAF1 expressed in baculovirus expression system at 1 uM measured by select screen assay relative to control; procedure, shortened: as §1
Chain of RAF proto-oncogene serine/threonine-protein kinase (Homo sapiens) (P04049 whole entry): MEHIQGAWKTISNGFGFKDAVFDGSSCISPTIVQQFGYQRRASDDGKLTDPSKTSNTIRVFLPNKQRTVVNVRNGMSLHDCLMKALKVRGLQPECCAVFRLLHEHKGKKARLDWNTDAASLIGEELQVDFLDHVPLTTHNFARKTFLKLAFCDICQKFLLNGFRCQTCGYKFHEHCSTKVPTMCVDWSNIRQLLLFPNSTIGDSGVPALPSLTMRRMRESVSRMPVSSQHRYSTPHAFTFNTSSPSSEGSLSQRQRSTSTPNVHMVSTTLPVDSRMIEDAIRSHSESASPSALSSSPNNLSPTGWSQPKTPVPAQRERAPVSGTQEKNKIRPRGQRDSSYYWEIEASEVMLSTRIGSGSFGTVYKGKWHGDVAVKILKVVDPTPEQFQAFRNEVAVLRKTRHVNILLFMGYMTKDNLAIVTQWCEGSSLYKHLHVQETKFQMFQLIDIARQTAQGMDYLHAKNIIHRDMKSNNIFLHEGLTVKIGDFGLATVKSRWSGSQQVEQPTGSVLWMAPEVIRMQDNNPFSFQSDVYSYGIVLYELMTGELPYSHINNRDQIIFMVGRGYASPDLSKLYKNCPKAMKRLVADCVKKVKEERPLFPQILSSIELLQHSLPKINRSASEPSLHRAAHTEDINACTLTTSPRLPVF

[16] = biological target: Dual specificity mitogen-activated protein kinase kinase 1 (Homo sapiens) (UniProt Q02750); test: Inhibition of recombinant His-tagged full length human MEK expressed in baculovirus expression system at 1 uM measured by select screen assay relative to control; procedure, shortened: as §1
Chain of Dual specificity mitogen-activated protein kinase kinase 1 (Homo sapiens) (Q02750 whole entry): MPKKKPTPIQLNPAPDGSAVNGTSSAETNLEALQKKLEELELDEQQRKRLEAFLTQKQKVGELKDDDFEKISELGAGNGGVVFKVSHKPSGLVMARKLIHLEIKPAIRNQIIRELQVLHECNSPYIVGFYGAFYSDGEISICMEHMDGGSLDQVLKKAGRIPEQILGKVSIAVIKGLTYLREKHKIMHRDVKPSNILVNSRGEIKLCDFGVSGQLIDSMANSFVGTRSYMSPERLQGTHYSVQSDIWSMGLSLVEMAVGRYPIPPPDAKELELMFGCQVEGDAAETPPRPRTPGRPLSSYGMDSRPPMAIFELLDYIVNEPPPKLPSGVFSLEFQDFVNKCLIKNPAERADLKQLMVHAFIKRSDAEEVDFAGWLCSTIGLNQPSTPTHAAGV

[17] = biological target: Serine/threonine-protein kinase PAK 1 (Homo sapiens) (UniProt Q13153); test: Inhibition of recombinant GST-tagged human full length PAK1 expressed in baculovirus expression system at 1 uM measured by select screen assay relative to control; procedure, shortened: as §1
Chain of Serine/threonine-protein kinase PAK 1 (Homo sapiens) (Q13153 whole entry, the tested form may be a part): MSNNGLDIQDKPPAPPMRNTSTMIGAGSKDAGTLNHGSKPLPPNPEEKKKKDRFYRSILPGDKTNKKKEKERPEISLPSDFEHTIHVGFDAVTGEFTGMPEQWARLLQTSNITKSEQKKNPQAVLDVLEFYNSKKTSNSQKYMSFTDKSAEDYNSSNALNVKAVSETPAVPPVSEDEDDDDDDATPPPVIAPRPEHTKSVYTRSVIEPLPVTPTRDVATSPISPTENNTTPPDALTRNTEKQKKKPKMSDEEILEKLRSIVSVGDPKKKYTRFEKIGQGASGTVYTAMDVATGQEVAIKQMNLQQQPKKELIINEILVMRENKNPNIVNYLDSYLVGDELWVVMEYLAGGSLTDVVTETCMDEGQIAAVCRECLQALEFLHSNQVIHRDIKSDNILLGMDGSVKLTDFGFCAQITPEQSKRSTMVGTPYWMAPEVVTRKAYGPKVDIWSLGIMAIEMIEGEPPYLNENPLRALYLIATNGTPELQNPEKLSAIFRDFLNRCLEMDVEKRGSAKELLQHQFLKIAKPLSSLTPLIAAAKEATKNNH

[18] = biological target: Serine/threonine-protein kinase mTOR (Homo sapiens) (UniProt P42345); test: Inhibition of recombinant GST-tagged human mTOR (1360 to 2549 residues) expressed in baculovirus expression system at 1 uM measured by select screen assay relative to control; procedure, shortened: as §1
[19] = biological target: Serine/threonine-protein kinase PLK4 (Homo sapiens) (UniProt O00444); test: Inhibition of recombinant GST-tagged human PLK4 expressed in baculovirus expression system at 1 uM measured by select screen assay relative to control; procedure, shortened: as §1
[20] = biological target: Serine/threonine-protein kinase pim-1 (Homo sapiens) (UniProt P11309); test: Inhibition of recombinant His-tagged full length human PIM1 expressed in baculovirus expression system at 1 uM measured by select screen assay relative to control; procedure, shortened: as §1
Chain of Serine/threonine-protein kinase pim-1 (Homo sapiens) (P11309 whole entry, looked up): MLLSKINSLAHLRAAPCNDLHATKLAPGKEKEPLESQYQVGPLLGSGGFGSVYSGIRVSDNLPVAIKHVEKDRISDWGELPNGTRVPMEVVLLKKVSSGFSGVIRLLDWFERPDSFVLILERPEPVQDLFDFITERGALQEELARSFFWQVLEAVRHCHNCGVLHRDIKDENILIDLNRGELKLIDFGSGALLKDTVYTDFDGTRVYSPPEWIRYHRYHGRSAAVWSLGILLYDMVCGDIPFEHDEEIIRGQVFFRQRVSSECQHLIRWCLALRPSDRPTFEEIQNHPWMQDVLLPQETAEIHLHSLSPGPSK

[21] = Stability in human plasma assessed as compound remaining incubated for 120 mins by LC-MS/MS analysis; type: ADME, cell-free; details: read-out: Stability
Procedure, shortened: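 Pooled frozen human plasma thawed at 37 °C, centrifuged to remove clots, pH adjusted to 7.4 if required. Spiked to 2 µM final (from 100 µM dosing solution), in duplicate, incubated at 37 °C in a water bath. Sampled at 0, 10, 30, 60 and 120 min, quenched with acetonitrile stop solution containing internal standards, centrifuged, and supernatant analysed by LC-MS/MS for percent remaining.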

CYP2C9 = CYP2C9 (Homo sapiens, UniProt P11712); test: Inhibition of CYP2C9 in human liver microsomes at 10 uM preincubated for 10 mins followed by addition of NADPH and measured after 15 mins by LC-MS/MS analysis; type: ADME; details: time 25 min
Chain of CYP2C9 (P11712 whole entry): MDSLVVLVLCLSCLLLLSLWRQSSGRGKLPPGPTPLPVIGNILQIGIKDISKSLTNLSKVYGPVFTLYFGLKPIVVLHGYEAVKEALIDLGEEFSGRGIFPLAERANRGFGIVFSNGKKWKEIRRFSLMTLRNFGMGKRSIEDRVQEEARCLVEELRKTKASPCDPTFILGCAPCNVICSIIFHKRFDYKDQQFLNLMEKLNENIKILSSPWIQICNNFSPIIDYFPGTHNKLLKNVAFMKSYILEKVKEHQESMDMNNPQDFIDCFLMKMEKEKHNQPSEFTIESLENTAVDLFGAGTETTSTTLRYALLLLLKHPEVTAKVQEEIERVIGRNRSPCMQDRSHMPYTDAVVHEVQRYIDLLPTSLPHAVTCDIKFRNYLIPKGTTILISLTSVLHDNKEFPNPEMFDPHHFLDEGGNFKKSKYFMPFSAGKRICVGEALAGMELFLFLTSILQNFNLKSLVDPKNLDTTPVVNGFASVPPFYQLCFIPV
Procedure, shortened: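 Pooled human liver microsomes (0.253 mg/mL) with test compound at 10 µM and probe substrates: phenacetin (CYP1A2), diclofenac (CYP2C9), S-mephenytoin (CYP2C19), dextromethorphan (CYP2D6), midazolam (CYP3A4). 10 min preincubation at 37 °C, NADPH-regenerating system added, 15 min at 37 °C. Stopped with cold acetonitrile containing tolbutamide/labetalol internal standards, centrifuged, supernatant read by LC-MS/MS; % inhibition.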

[22] = Half life in Sprague dawley rat at 1 mg/kg, iv; type: ADME, organism-based; details: in vivo
Procedure, shortened: (§4)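 Blood was collected into heparin tubes at specified time points and centrifuged at once (4 °C, 4000 rpm, 20 min). Plasma levels were quantified by LC-MS/MS. Parameters came from noncompartmental analysis.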

[23] = Cmax in Sprague dawley rat at 3 mg/kg, po; type: ADME, organism-based; set-up: route oral, dose 3 mg/kg; details: in vivo; procedure, shortened: as §4
[24] = MRT in Sprague dawley rat at 3 mg/kg, po; type: ADME, organism-based; details: in vivo
Procedure, shortened: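 Male-unspecified SD rats, n = 3 per group, single i.v. dose 1 mg/kg or oral 3 mg/kg. Blood drawn into heparin tubes at set times, centrifuged at 4 °C, plasma quantified by LC-MS/MS; noncompartmental parameters fitted.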

THLE-2 = test: cells; details: Homo sapiens, THLE-2, 72 h

Chain of Focal adhesion kinase 1 (Homo sapiens) (Q05397 2-1052 limits assumed): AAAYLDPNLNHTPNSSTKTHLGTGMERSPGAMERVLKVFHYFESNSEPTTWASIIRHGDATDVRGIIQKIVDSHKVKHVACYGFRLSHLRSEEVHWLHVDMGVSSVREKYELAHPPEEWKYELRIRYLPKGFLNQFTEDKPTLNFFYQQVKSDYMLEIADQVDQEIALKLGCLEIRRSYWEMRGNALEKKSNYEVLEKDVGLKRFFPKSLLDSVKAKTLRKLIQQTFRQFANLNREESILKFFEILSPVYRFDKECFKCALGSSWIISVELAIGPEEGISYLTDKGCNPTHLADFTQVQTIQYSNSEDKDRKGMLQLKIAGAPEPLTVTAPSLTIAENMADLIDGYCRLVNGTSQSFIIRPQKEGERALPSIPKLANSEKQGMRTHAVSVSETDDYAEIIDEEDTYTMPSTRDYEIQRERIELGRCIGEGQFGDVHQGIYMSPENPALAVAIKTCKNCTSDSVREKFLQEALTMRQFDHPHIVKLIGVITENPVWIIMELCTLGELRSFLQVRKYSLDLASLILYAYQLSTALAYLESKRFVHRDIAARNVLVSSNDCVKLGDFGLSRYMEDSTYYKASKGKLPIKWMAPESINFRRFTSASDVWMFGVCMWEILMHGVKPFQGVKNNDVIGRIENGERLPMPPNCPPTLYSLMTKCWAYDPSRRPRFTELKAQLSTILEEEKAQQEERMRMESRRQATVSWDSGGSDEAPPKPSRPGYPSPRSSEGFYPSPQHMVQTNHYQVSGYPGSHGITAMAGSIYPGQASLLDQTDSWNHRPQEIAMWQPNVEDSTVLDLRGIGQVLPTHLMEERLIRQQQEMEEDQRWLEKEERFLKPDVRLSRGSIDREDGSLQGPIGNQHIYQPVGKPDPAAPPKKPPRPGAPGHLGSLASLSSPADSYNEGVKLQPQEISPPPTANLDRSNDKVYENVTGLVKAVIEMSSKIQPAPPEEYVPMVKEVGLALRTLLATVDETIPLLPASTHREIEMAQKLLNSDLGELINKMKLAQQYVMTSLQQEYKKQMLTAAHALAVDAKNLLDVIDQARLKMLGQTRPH

inhibition [1]: 51% | inhibition [2]: 60% | pIC50 [3]: 7.77 | inhibition [14]: 99% | inhibition [15]: 11% | inhibition [16]: 8% | inhibition [17]: 3% | inhibition [18]: 1% | inhibition [19]: 0% | inhibition [20]: 0% | remaining at 2 h [21]: 101% | inhibition at 0.25 h, 10 µM (CYP2C9): 16% | half-life [22]: 1.51 h | Cmax [23]: 603 ng/mL | MRT [24]: 3.49 h | pIC50 (THLE-2): < 4.00
SMILES: CN1CCN(c2ccc(C(=O)Nc3n[nH]c4c3CN(Cc3cc(F)cc(F)c3)C4(C)C)cc2)CC1
viability at 0.25 µM (KM12 [4]): 30.2% | Activity (KM12 [5]): 36.84% | viability at 0.5 µM (KM12 [6]): 25% | Activity (KM12 [7]): 39.95% | Activity (KM12 [8]): 40.3% | Activity (KM12 [9]): 35.6% | Activity (KM12 [10]): 15.8% | Activity (KM12 [11]): 4.25% | Activity (KM12 [12]): 9.26% | Activity (KM12 [13]): 1.59%
